{"source": "PubChem BioAssay AID493249", "about": "(Broad Institute, 2011)", "note": "The source made the active and inactive calls.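 How the source made its calls: active means compounds lowering cell viability with a fitted IC50 within ten times their top tested dose; inconclusive means flat viability loss of 30 to 70 percent, or poor fit; inactive means the rest.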", "data": [{"assay": "toxicity in U2OS HRE-luc reporter cells, dose response, cytotoxicity control for HIF pathway activator project, cell-based, dry powder, set 7 (AID 493249)", "conditions": "U2OS HRE-luc cells, viability toxicity counter-screen, CellTiter-Glo; at 38 µM (top of the series)", "summary_of_the_method": "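measured by = CellTiter-Glo luminescence | assay system = human osteosarcoma U2OS cells stably expressing 3×HRE-luciferase reporter | medium = phenol red-free DMEM, 10% FBS, no hygromycin | incubation = 24 h cell attachment, then 24 h compound exposure, 37 °C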", "values": [{"smiles": "Cc1cccc(NC(=O)c2cc(-c3ccccc3)on2)n1", "activity change, negative = toxicity": "-0.352% (inactive)"}, {"smiles": "Cc1cccc(CNC(=O)c2cc(-c3ccccc3)on2)c1", "activity change, negative = toxicity": "-1.11% (inactive)"}, {"smiles": "O=C(NCCCn1ccnc1)c1cc(-c2ccccc2)on1", "activity change, negative = toxicity": "-7.78% (inactive)"}, {"smiles": "c1ccc(-c2nnc(-c3ccccn3)nc2NCC2CCOCC2)cc1", "activity change, negative = toxicity": "20.8% (inactive)"}, {"smiles": "Oc1ccc(CN2CCc3ccccc3C2)c2cccnc12", "activity change, negative = toxicity": "-16.2% (inactive)"}, {"smiles": "O=C(Nc1ccc2ccccc2n1)c1cc(-c2ccccc2)on1", "activity change, negative = toxicity": "9.02% (inactive)"}, {"smiles": "c1ccc(-c2nnc(-c3ccccn3)nc2NCC2CCCCC2)cc1", "activity change, negative = toxicity": "-26% (inactive)"}, {"smiles": "OCC1CCN(Cc2ccc(O)c3ncccc23)CC1", "activity change, negative = toxicity": "-25% (inactive)"}, {"smiles": "O=C(Nc1nc2ccccc2s1)c1cc(-c2ccccc2)on1", "activity change, negative = toxicity": "-1.46% (inactive)"}, {"smiles": "O=C(Nc1cnc2ccccc2c1)c1cc(-c2ccccc2)on1", "activity change, negative = toxicity": "0.164% (inactive)"}, {"smiles": "O=C(NCCCN1CCOCC1)c1cc(-c2ccccc2)on1", "activity change, negative = toxicity": "0.736% (inactive)"}, {"smiles": "Cc1ccccc1CNC(=O)c1cc(-c2ccccc2)on1", "activity change, negative = toxicity": "-4.19% (inactive)"}, {"smiles": "c1ccc(-c2nnc(-c3ccccn3)nc2NCc2cccnc2)cc1", "activity change, negative = toxicity": "40.2% (inactive)"}, {"smiles": "Oc1ccc(CNC2CCc3ccccc32)c2cccnc12", "note": "(centres undefined)", "activity change, negative = toxicity": "-17.9% (inactive)"}, {"smiles": "N#CC1(c2ccccc2)CCN(Cc2ccc(O)c3ncccc23)CC1", "activity change, negative = toxicity": "7.2% (inactive)"}, {"smiles": "Cc1ccc(CNc2nc(-c3ccccn3)nnc2-c2ccccc2)cc1", "activity change, negative = toxicity": "-15.4% (inactive)"}, {"smiles": "O=C(Nc1ncc2ccccc2n1)c1cc(-c2ccccc2)on1", "activity change, negative = toxicity": "-4.1% (inactive)"}, {"smiles": "O=C(c1cc(-c2ccccc2)on1)N1CCC(N2CCOCC2)CC1", "activity change, negative = toxicity": "-9.91% (inactive)"}, {"smiles": "COc1ccccc1N1CCN(Cc2ccc(O)c3ncccc23)CC1", "activity change, negative = toxicity": "-18.6% (inactive)"}, {"smiles": "Cc1cccc(Nc2nc(-c3ccccn3)nnc2-c2ccccc2)n1", "activity change, negative = toxicity": "-12.6% (inactive)"}, {"smiles": "CN(C)CCNC(=O)c1cc(-c2ccccc2)on1", "activity change, negative = toxicity": "14.4% (inactive)"}, {"smiles": "O=C(NCC1CCCCC1)c1cc(-c2ccccc2)on1", "activity change, negative = toxicity": "0.869% (inactive)"}, {"smiles": "O=C(NC1Cc2ccccc2C1)c1cc(-c2ccccc2)on1", "activity change, negative = toxicity": "-13.3% (inactive)"}, {"smiles": "CC(Nc1nc(-c2ccccn2)nnc1-c1ccccc1)c1ccccc1", "note": "(centres undefined)", "activity change, negative = toxicity": "0.427% (inactive)"}, {"smiles": "C=CCNc1nc(-c2ccccn2)nnc1-c1ccccc1", "activity change, negative = toxicity": "3.09% (inactive)"}, {"smiles": "c1ccc(-c2nnc(-c3ccccn3)nc2N2CCC(c3ccccc3)C2)cc1", "note": "(centres undefined)", "activity change, negative = toxicity": "-24.1% (inactive)"}, {"smiles": "CN(C)c1nc(-c2ccccn2)nnc1-c1ccccc1", "activity change, negative = toxicity": "2.11% (inactive)"}, {"smiles": "OCC1CCN(c2nc(-c3ccccn3)nnc2-c2ccccc2)CC1", "activity change, negative = toxicity": "-13.9% (inactive)"}, {"smiles": "CC(C)(C)CCNC(=O)c1cc(-c2ccccc2)on1", "activity change, negative = toxicity": "-7.02% (inactive)"}, {"smiles": "c1ccc(-c2nnc(-c3ccccn3)nc2NCCc2ccccn2)cc1", "activity change, negative = toxicity": "4.22% (inactive)"}, {"smiles": "COc1ccc(CNc2nc(-c3ccccn3)nnc2-c2ccccc2)cc1", "activity change, negative = toxicity": "-2.05% (inactive)"}, {"smiles": "O=C(c1cc(-c2ccccc2)on1)N1CCC(CO)CC1", "activity change, negative = toxicity": "1.17% (inactive)"}, {"smiles": "O=C(NCC1CC1)c1cc(-c2ccccc2)on1", "activity change, negative = toxicity": "-6.03% (inactive)"}, {"smiles": "Cc1ccc(NC(=O)c2cc(-c3ccccc3)on2)cn1", "activity change, negative = toxicity": "-11.1% (inactive)"}, {"smiles": "Cc1ccccc1CNc1nc(-c2ccccn2)nnc1-c1ccccc1", "activity change, negative = toxicity": "-17.6% (inactive)"}, {"smiles": "O=C(Nc1nnc(-c2ccccc2)s1)c1cc(-c2ccccc2)on1", "activity change, negative = toxicity": "-7.07% (inactive)"}, {"smiles": "c1ccc(-c2cnc(Nc3nc(-c4ccccn4)nnc3-c3ccccc3)s2)cc1", "activity change, negative = toxicity": "1.53% (inactive)"}, {"smiles": "c1ccc(CCNc2nc(-c3ccccn3)nnc2-c2ccccc2)cc1", "activity change, negative = toxicity": "-5.99% (inactive)"}, {"smiles": "Oc1ccc(CNC2Cc3ccccc3C2)c2cccnc12", "activity change, negative = toxicity": "0.726% (inactive)"}]}]}
